≈ marks a conversion by molar mass, not a printed value.
Legend:
Format in all cases: functional
[1] = system: Bacillus subtilis; test: Antibacterial activity against Bacillus subtilis ATCC 21216 after 24 hrs by micro-broth dilution method; conditions: ATCC 21216, 24 h
Summary of the method: (§1)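 MIC by broth microdilution following NCCLS methods. Inoculum adjusted in sterile saline to 1×10^4–1×10^5 CFU. Compounds from DMSO stocks, two-fold serial dilutions in Mueller-Hinton broth at 256 down to 0.25 µg/mL. Incubation 37 °C, 24 h. DMSO solvent control at matching dilutions. Growth read visually and spectrophotometrically. MIC is the lowest concentration arresting growth.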

[2] = system: Staphylococcus aureus; test: Antibacterial activity against methicillin-resistant Staphylococcus aureus N315 after 24 hrs by micro-broth dilution method; conditions: N315, 24 h
Summary of the method: (§2)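 Broth microdilution per NCCLS in Mueller-Hinton broth. Inoculum adjusted in sterile saline to 1×10^4–1×10^5 CFU. Compounds taken from DMSO stocks and serially diluted two-fold to final 256–0.25 µg/mL (11 levels). Incubation 37 °C, 24 h, with a DMSO solvent control. Growth read visually and spectrophotometrically. MIC is the lowest concentration that arrests growth.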

[3] = system: Staphylococcus aureus; test: Antibacterial activity against Staphylococcus aureus ATCC 29213 after 24 hrs by micro-broth dilution method; conditions: ATCC 29213, 24 h; summary of the method: as §2
[4] = system: Escherichia coli; test: Antibacterial activity against Escherichia coli ATCC 25922 after 24 hrs by micro-broth dilution method; conditions: ATCC 25922, 24 h; summary of the method: as §1
[5] = system: Pseudomonas aeruginosa; test: Antibacterial activity against Pseudomonas aeruginosa ATCC 27853 after 24 hrs by micro-broth dilution method; conditions: ATCC 27853, 24 h; summary of the method: as §1
[6] = system: Candida albicans; test: Antifungal activity against Candida albicans ATCC 76615 after 24 hrs by micro-broth dilution method; conditions: ATCC 76615, 24 h
Summary of the method: (§3)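 Broth microdilution per NCCLS. Spore suspension in sterile distilled water, taken from 1-day-old cultures on Sabouraud agar, final 1–5×10^3 spores/mL. Compounds diluted from stocks in RPMI 1640 to eleven concentrations, 0.25–256 µg/mL. Incubation 35 °C, 24 h. Growth scored visually and spectrophotometrically. MIC is the lowest concentration arresting fungal growth.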

[7] = system: Aspergillus fumigatus; test: Antifungal activity against Aspergillus fumigatus ATCC 96918 after 24 hrs by micro-broth dilution method; conditions: ATCC 96918, 24 h; summary of the method: as §3
[8] = system: Bacillus; test: Antibacterial activity against Bacillus proteus ATCC 13315 after 24 hrs by micro-broth dilution method; conditions: ATCC 13315, 24 h; summary of the method: as §1

SMILES	MIC [1] [µg/mL]	MIC [2] [µg/mL]	MIC [3] [µg/mL]	MIC [4] [µg/mL]	MIC [5] [µg/mL]	MIC [6] [µg/mL]	MIC [7] [µg/mL]	MIC [8] [µg/mL]
Cl.Clc1ccc(CN(CCn2cncn2)CCn2cncn2)c(Cl)c1	128	128	16	32	16	0.25	128	4
Clc1ccc(CN(CCn2ccnc2)CCn2ccnc2)cc1	64 (≈ 194 µM)	64 (≈ 194 µM)	64 (≈ 194 µM)	32 (≈ 97 µM)	64 (≈ 194 µM)	> 256	> 256	128 (≈ 388 µM)
Clc1ccc(CN(CCn2cncn2)CCn2cncn2)cc1	> 256	> 256	> 256	256 (≈ 772 µM)	16 (≈ 48.2 µM)	> 256	> 256	128 (≈ 386 µM)
Cl.Clc1ccc(CN(CCn2cncn2)CCn2cncn2)cc1Cl	16	32	32	32	32	128	256	0.25
Cl.Fc1ccc(CN(CCn2ccnc2)CCn2ccnc2)c(F)c1	8	16	16	16	64	128	> 256	32
Fc1ccc(CN(CCn2cnc3ccccc32)CCn2cnc3ccccc32)c(F)c1	64 (≈ 148 µM)	> 256	64 (≈ 148 µM)	128 (≈ 297 µM)	> 256	> 256	> 256	64 (≈ 148 µM)
Clc1ccc(CN(CCn2cncn2)CCn2cncn2)c(Cl)c1	> 256	256 (≈ 699 µM)	64 (≈ 175 µM)	64 (≈ 175 µM)	32 (≈ 87.4 µM)	0.25 (≈ 0.683 µM)	> 256	16 (≈ 43.7 µM)
Clc1ccc(CN(CCn2ccnc2)CCn2ccnc2)c(Cl)c1	32 (≈ 87.8 µM)	16 (≈ 43.9 µM)	8 (≈ 22 µM)	16 (≈ 43.9 µM)	4 (≈ 11 µM)	128 (≈ 351 µM)	> 256	32 (≈ 87.8 µM)
Clc1ccc(CN(CCn2cncn2)CCn2cncn2)cc1Cl.O=[N+]([O-])O	16	64	16	32	64	256	> 256	0.25
Clc1ccc(CN(CCn2ccnc2)CCn2ccnc2)cc1Cl	16 (≈ 43.9 µM)	32 (≈ 87.8 µM)	16 (≈ 43.9 µM)	16 (≈ 43.9 µM)	64 (≈ 176 µM)	> 256	64 (≈ 176 µM)	64 (≈ 176 µM)
Clc1cccc(CN(CCn2cncn2)CCn2cncn2)c1	> 256	256 (≈ 772 µM)	256 (≈ 772 µM)	> 256	16 (≈ 48.2 µM)	> 256	> 256	32 (≈ 96.4 µM)
Clc1ccc(CN(CCn2cnc3ccccc32)CCn2cnc3ccccc32)c(Cl)c1	32 (≈ 68.9 µM)	64 (≈ 138 µM)	32 (≈ 68.9 µM)	128 (≈ 276 µM)	32 (≈ 68.9 µM)	> 256	> 256	32 (≈ 68.9 µM)
CCn1cc(C(=O)O)c(=O)c2cc(F)c(N3CCNCC3)cc21 [NORFLOXACIN]	1 (≈ 3.13 µM)	0.25 (≈ 0.783 µM)	0.25 (≈ 0.783 µM)	0.5 (≈ 1.57 µM)	2 (≈ 6.26 µM)	–	–	1 (≈ 3.13 µM)
Cc1cc2ncn(CCN(CCn3cnc4cc(C)c(C)cc43)Cc3ccc(Cl)cc3Cl)c2cc1C	64 (≈ 123 µM)	> 256	128 (≈ 246 µM)	16 (≈ 30.7 µM)	128 (≈ 246 µM)	> 256	> 256	32 (≈ 61.5 µM)
OCCN(CCO)Cc1ccc(Cl)cc1	> 256	> 256	> 256	256 (≈ 1110 µM)	256 (≈ 1110 µM)	> 256	> 256	256 (≈ 1110 µM)
OCCN(CCO)Cc1ccc(Cl)cc1Cl	256 (≈ 969 µM)	256 (≈ 969 µM)	128 (≈ 485 µM)	256 (≈ 969 µM)	128 (≈ 485 µM)	128 (≈ 485 µM)	256 (≈ 969 µM)	128 (≈ 485 µM)
OCCN(CCO)Cc1ccc(Cl)c(Cl)c1	128 (≈ 485 µM)	> 256	256 (≈ 969 µM)	128 (≈ 485 µM)	> 256	> 256	> 256	128 (≈ 485 µM)

Reference: ChEMBL document CHEMBL1240446, “Synthesis and biological activities of novel amine-derived bis-azoles as potential antibacterial and antifungal agents” (2010)
